Compound activity (PubChem BioAssay)
A selection: hits, their analogues and other compounds. The true share with any hit is near 3.1%.
RBBP9 inhibitor = inhibitors of human serine hydrolase RBBP9 | inhibition, % at 7.94 µM | actives 0.2% (n = 220,000) | recombinant RBBP9, FP-Rh probe fluorescence polarization;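 active means inhibition above the campaign mean of all tested compounds plus 3 SD, cut at about 14% in these data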;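 further: plate controls were DMSO wells with RBBP9 for no effect and wells lacking RBBP9 protein for full effect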
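Measured by: FP readout at 525/598 nm; material: recombinant human RBBP9; also added: Serine-hydrolase probe FP-Rh, 375 nM pre-mixing; medium: Tris buffer pH 8.0, NaCl, Pluronic; replication: one well per compound; doses: one concentration, 7.94 µM nominal, 0.794% DMSO; timing: preincubation 30 min plus labeling 45 min at 25 °C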
PRMT1 FP inh = inhibitors of human PRMT1; Q99873; recombinant PRMT1, activity-based probe fluorescence polarization; inhibition, % at 2.79 µM; actives 1.3% (n = 370,000);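 active means inhibition above about 21% made by adding two undisclosed values, limit read from the data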
MBD2 DNA inh = inhibitors of human MBD2 binding to methylated oligonucleotide | Q9UBB5 | TR-FRET | inhibition, % at 4.4 µM | actives 0.31% (n = 370,000) | AID 686964; in the data active means inhibition above about 13%
UHRF1 binding = UHRF1 methyl-DNA binding inhibition; Q96T88; UHRF1 binding to methylated oligo, TR-FRET; AID 687016; actives 0.75% (n = 370,000); inhibition, % at 4.4 µM; in the data active means inhibition above about 21%;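 further: UHRF1 SRA domain binding a hemimethylated CpG hairpin DNA probe; 0% = median of test compound wells and 100% = reference inhibitor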
Target sequence (Q96T88 whole entry, looked up, the tested form may be a part): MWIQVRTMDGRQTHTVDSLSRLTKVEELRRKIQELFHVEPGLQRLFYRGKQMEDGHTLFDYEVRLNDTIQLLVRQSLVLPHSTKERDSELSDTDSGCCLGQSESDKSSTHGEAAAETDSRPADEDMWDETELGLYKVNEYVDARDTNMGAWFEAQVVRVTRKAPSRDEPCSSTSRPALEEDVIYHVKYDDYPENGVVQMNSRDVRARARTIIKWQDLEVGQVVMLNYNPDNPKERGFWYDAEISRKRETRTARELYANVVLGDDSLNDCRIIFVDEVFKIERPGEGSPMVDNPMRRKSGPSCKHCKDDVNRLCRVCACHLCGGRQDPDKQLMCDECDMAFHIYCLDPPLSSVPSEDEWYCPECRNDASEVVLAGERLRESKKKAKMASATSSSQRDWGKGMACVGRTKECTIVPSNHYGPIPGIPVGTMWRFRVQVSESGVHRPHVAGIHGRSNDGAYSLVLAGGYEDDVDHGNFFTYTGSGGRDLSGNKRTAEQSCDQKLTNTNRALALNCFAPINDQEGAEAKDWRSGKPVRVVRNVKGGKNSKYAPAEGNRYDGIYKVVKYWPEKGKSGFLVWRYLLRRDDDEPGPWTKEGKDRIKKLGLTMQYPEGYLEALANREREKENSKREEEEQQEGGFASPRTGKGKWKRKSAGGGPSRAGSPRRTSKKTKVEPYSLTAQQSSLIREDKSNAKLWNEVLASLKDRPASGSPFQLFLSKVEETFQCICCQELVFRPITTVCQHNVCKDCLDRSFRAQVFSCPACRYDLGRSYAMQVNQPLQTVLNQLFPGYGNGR
ABHD5 PLIN5 PPI = blocks binding of human ABHD5 to perilipin-5. inhibition, % at 4 µM. AID 602281. actives 0.78% (n = 360,000). Split G. princeps luciferase complementation, luminescence, 4 h;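 active means inhibition above the mean inhibition across every tested compound plus 3 SD, cut at about 22% in these data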;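 further: 0% = DMSO only wells and the 100% control is not disclosed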
LEDGF integ inh = blocks HIV-1 LEDGF/p75-dependent DNA integration. inhibition, % at 3.7 µM. TR-FRET IN-LEDGF/p75 DNA integration, Eu/Cy5. actives 0.64% (n = 370,000);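 active means inhibition above the screen-wide mean plus 3 SD, cut at about 13% in these data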;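 further: signal is the Cy5 over europium emission ratio at 671 and 618 nm; 0% = plate median of compound wells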
PRMT1 confirm = PRMT1 (human) inhibition, FP confirmation | shares compounds with PRMT1 FP inh | recombinant His-PRMT1, activity-based probe fluorescence polarization | inhibition, % at 2.79 µM | actives 42% (n = 3,300) | AID 687036;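 active means mean inhibition across replicates above the hit cutoff derived for the earlier primary screen, cut at about 22% in these data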
Active calls of the source: *; nt = not tested or not shown.

SMILES	RBBP9 inhibitor	PRMT1 FP inh	MBD2 DNA inh	UHRF1 binding	ABHD5 PLIN5 PPI	LEDGF integ inh	PRMT1 confirm
O=C1CCC2(CCCCC2)N1CCCO	nt	3	-1	0	nt	0	nt
COC(=O)C1CN(Cc2ccc(F)cc2)CCS(=O)(=O)N1Cc1cn(Cc2ccc(Cl)cc2)nn1 (stereo not drawn)	nt	0	6	8	nt	0	nt
O=C1CC(N2CCN(c3ccc(O)cc3)CC2)C(=O)N1c1ccc2c(c1)OCO2 (stereo not drawn)	-3	39*	-6	0	5	0	-1
Cc1cc(C)c(NC(=O)/C=C\C(=O)O)c([N+](=O)[O-])c1	6	81*	0	-1	6	0	37*
CC(C)CNC(=O)c1ccccc1NC(=O)Nc1ccccc1	-1	-2	5	-4	4	-1	nt
CCC(CC)NC(=O)/C=C/c1ccccc1Cl	-1	-3	1	0	1	0	nt
O=[N+]([O-])c1ccc2c(c1)C(N1CCN(CCO)CC1)Cc1ccc(F)cc1S2 (stereo not drawn)	nt	3	1	1	8	0	nt
CCOC(=O)[C@@]12CN(C(=O)OC(C)(C)C)CC=C1N(Cc1ccc(OC)cc1)C(=O)[C@H]2CC(=O)NCC12CC3CC(CC(C3)C1)C2	nt	2	4	0	nt	-4	nt
O=[N+]([O-])c1cccc(-c2ccc(C(=S)N3CCOCC3)o2)c1	-2	0	-4	-9	-3	-2	nt
CCCOc1ccc(NC(=O)CC2C(=O)OCC3CCCCN32)cc1 (stereo not drawn)	nt	36*	0	-1	9	2	3
CC(=O)c1sc2nc(-c3cccs3)ccc2c1N	-10	73*	8	2	-10	3	29*
COc1cccc(C(=O)N[C@H](C(=O)N2CCC[C@H]2C(=O)NC2CCCC2)c2ccccc2)c1	nt	-1	1	-2	nt	-2	nt
CCOC(=O)CSC1=C(C#N)C(=O)NC(c2ccc(OC)cc2)S1 (stereo not drawn)	-4	35*	-4	10	-5	2	7
CC(C)C[C@H]1CNC(=S)N1CC1CCCN1C[C@H](CC(C)C)N1C[C@H](Cc2ccccc2)N(CC2CCCCCC2)C1=S (stereo partly drawn)	nt	31*	6	-1	-2	-1	1
CCNc1sc(C(=O)c2cccs2)c(N)c1C#N	-3	29*	-6	0	6	-2	11
O=C(Nc1nc2ncccn2c1-c1ccccc1)c1ccc(F)cc1	nt	-2	3	0	nt	-1	nt
N#C/C(=C\c1ccccc1[N+](=O)[O-])C(=O)NC1CCCCC1	-2	32*	-1	4	7	0	-2
C[C@H]1[C@@H](NC(=O)c2cccc(N(C)C)c2)CC[C@@]23CCCN2C(=O)CCC[C@@H]13	nt	0	0	-1	nt	2	nt
COC(=O)c1ccc(CSc2n[nH]c(=S)s2)o1	-7	27*	4	1	-5	-3	-1
COc1ccc(C(=O)/C=C/C(=O)N(CC(=O)NC2CCCCC2)Cc2cccs2)c(O)c1	-8	38*	-1	5	70*	1	65*
O=C(CCNc1ccc(F)cc1)c1cc2ccccc2o1	-6	49*	5	4	0	-3	42*
COC(=O)C1=C(C)N(C)C(=NCC2CC2)NC1c1ccccc1 (stereo not drawn)	nt	0	10	20	nt	0	nt
COc1ccc(C(C)(NC(C)=O)c2nc(-c3cccc(C#N)c3)cs2)cc1 (stereo not drawn)	nt	-3	0	-1	3	1	nt
N#Cc1c(-c2ccncc2)c2c([nH]c1=S)CCCC2	-6	37*	-4	-3	-13	-1	8
Nc1cc(S(=O)(=O)O)cc2ccc(S(=O)(=O)O)cc12	nt	35*	-5	5	-6	6	10
SMILES	RBBP9 inhibitor	PRMT1 FP inh	MBD2 DNA inh	UHRF1 binding	ABHD5 PLIN5 PPI	LEDGF integ inh	PRMT1 confirm
Cc1nnc(NC(=O)CCSCCC(=O)Nc2nnc(C)s2)s1	12	29*	-2	8	-1	-2	30*
CCCC(=O)N1CCC[C@]2(CC[C@H](CCC#N)O2)C1	nt	0	0	0	nt	-4	nt
Cc1cc2nc(-c3ccc(SCc4ccc(C(=O)O)cc4)nc3)[nH]c2cc1C	-13	26*	0	1	-6	1	22*
Cc1cc(C)cc(-c2c(C(=O)c3ccc(Br)cc3)[nH]c(N)c2C(=O)NCc2ccc(Cl)cc2)c1	nt	3	3	0	nt	-4	nt
O=C(COC(=O)COc1ccccc1)Nc1ncc([N+](=O)[O-])s1	nt	40*	2	7	-25	32*	15
O=C(OCCN1C(=O)c2cccc3c(N4CCOCC4)ccc(c23)C1=O)c1ccccc1Cl	-4	78*	-2	-19	-3	3	65*
COC(=O)c1cc2c(c3c4cc(C)ccc4n(S(=O)(=O)c4ccc(C)cc4)c13)C(=O)N(Cc1ccccc1OC)C2	nt	1	3	-1	nt	-1	nt
COc1ccc(S(=O)(=O)/N=C2/NC(=O)/C(=C\c3ccco3)S2)cc1	-5	30*	1	20	4	9	16
O=C(NNc1nc(-c2ccccc2)cs1)c1ccco1	-11	42*	-5	-1	-16	2	-1
CC[n+]1c(/C=C2/C=C(C)CC(C)C2)sc2ccccc21 (stereo not drawn)	-5	28*	-7	-5	-3	1	13
CCC(=O)N1CCc2cc(Br)c(S(=O)(=O)NCc3ccccc3OC)cc21	nt	0	1	1	nt	-2	nt
Cc1ccc(-c2c3c([nH]c(=S)c2C#N)CCCC3)o1	-7	50*	-1	7	13	8	31*
C#CCNC(=O)c1cc(-c2ccccc2)sc1N	nt	27*	6	4	-20	-5	-3
O=C1CCCN1CCC1CCN(C2CC(=O)N(c3ccc(Cl)cc3)C2=O)CC1 (stereo not drawn)	-1	50*	-1	-2	18	-1	9
Cc1onc(-c2ccccc2)c1C(=O)NCCc1ccc(S(N)(=O)=O)cc1	2	-5	4	0	8	0	nt
Brc1ccc(-c2csc(NNC3=NCCCCC3)n2)cc1	-7	12	0	-3	-11	-2	nt
CCOC(=O)N1CCN(C(=O)C[C@H]2C[C@@]3(C(=O)OC)C(=C[C@H](C(C)C)O[C@@H]3C3CC3)N(Cc3cccc4ccccc34)C2=O)CC1	nt	4	1	3	nt	-4	nt
CCO[C@H]1OC(C(=O)N2CCN(Cc3ccc4c(c3)OCO4)CC2)=C[C@@H](c2csc3ccccc23)[C@@H]1CCCO	-6	96*	-4	-2	7	0	-1
CC1CC1C(=O)N1CCC(Oc2cccnc2)CC1 (stereo not drawn)	nt	-4	-7	-2	nt	0	nt
Cc1[nH]nc2c1C(c1ccc(Br)cc1)N(Cc1ccccc1)C2=O (stereo not drawn)	nt	-2	-5	-2	nt	3	nt
CCOC(=O)c1c(C)nc(SCC(N)=O)c(C#N)c1-c1ccccc1	-2	35*	-2	0	1	4	-5
Cc1ccc(NC(=S)NNc2ccc([N+](=O)[O-])cc2S(=O)(=O)Nc2ccccc2C(=O)O)cc1C	0	27*	2	0	-14	0	39*
